ASAP1 inh = ASAP1 ArfGAP inhibition. 360,000 compounds, 0.19% hits. Q9ULH1. inhibition, % at 16.5 µM. ASAP1-stimulated ARF1 GTP hydrolysis, GDP FP detection; in the data active = inhibition above about 25%;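 note: 0% = vehicle with enzyme and substrate and 100% = no enzyme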
Target sequence (Q9ULH1 325-724 limits assumed): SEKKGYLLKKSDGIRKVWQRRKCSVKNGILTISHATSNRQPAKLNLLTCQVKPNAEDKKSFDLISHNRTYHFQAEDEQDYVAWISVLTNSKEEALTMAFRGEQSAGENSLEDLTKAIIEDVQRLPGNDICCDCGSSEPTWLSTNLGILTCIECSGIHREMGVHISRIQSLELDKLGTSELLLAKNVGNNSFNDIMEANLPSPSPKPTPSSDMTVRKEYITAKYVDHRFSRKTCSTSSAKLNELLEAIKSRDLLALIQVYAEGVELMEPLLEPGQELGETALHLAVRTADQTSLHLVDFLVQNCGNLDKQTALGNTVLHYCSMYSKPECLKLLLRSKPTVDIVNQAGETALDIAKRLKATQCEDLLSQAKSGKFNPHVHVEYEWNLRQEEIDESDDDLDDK
SMARCA2 act = activators of SMARCA2 function; MG213 cells, MMTV-luciferase reporter, dexamethasone, overnight; activation, % at 9.1 µM; 370,000 compounds, 1% hits; in the data active = activation above about 7.8%;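 note: 0% = vehicle wells and 100% = reference activator wells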
ARFGAP1 inh = inhibitors of rat ARFGAP1. Q62848. Arfgap1-stimulated ARF1 GTP hydrolysis, GDP FP detection. inhibition, % at 16.5 µM. 360,000 compounds, 0.26% hits. AID 651572;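 active = inhibition above a per-plate limit, mean inhibition of low control wells plus 3 SD, cut at about 25% in these data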;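 note: 0% = DMSO wells with enzyme and 100% = wells lacking Arfgap1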
Target sequence (Q62848 1-136 limits assumed): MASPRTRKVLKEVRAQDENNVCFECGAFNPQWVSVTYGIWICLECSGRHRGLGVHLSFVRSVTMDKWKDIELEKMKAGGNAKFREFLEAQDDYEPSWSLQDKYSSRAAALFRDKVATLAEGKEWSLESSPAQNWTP
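Material – truncated rat Arfgap1 GAP domain · Buffer or medium – HEPES-based buffer, pH 7.5 · Reagent – human ARF1(Δ1-17)-GTP substrate · Dosing – 16.5 µM single point, 1.26% DMSO · Schedule – GTP hydrolysis reaction 2 h at 25 °C · Technique – GDP detection by fluorescence polarization · Benchmarks – No-Arfgap1 wells (100%) versus DMSO full-reaction wells (0%) · Repeats – single replicate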
esBAF inh = blocks esBAF chromatin remodeling in mouse ES cells. AID 602393. Bmi1-luciferase knock-in reporter, 24 h; 100% = twice the neutral-well signal. reporter increase, % at 12.5 µM. 350,000 compounds, 2% hits; in the data active = activation above about 40%; inconclusive = no clear call, values can overlap the other calls;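 note: 0% = median of the plate's neutral control wells and 100% = double that signal; a rise in the Bmi1 reporter signal indicates esBAF inhibition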
SMARCA2 act conf = confirmation of SMARCA2 (BRM) function activators; shares compounds with SMARCA2 act; MG213 cells, MMTV-luciferase with dexamethasone, luminescence, overnight; MG213 cells expressing E1A, Rb sequestered; DMSO wells 0%, reference activator 100%; activation, % at 9.1 µM; 3,500 compounds, 30% hits; AID 652260;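 active = activation above its plate's cutoff, the mean activation of tested wells plus 3 SD, cut at about 7.9% in these data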
GAL4-VP16 Luc = GAL4-VP16 reporter activation counter-screen. 3,500 compounds, 41% hits. shares compounds with SMARCA2 act. HEK293 GAL4-VP16 pG5luc reporter, luciferase luminescence; scaled: DMSO wells 0%, SAHA wells 100%. activation, % at 9.1 µM. AID 686939;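 active = activation above the solvent-only control well mean plus 3 SD, averaged across control plates, cut at about 5.2% in these data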
The depositor's hits bear a star; ? = inconclusive; · = not tested or not shown. The list is not random: actives were taken first. Their share in the collection is about 2.6%.

SMILES	ASAP1 inh	SMARCA2 act	ARFGAP1 inh	esBAF inh	SMARCA2 act conf	GAL4-VP16 Luc
N#C/C(=C/c1cc[nH]c1)C(N)=S	2.5	8.6*	-2.1	·	-4.3	1.0
COc1cc(C(=O)Nc2ccc3c(c2)OCO3)ccc1OCc1c(C)noc1C	8.4	8.4*	9.5	·	6.3	-0.3
COc1ccc(C(=O)NCc2ccncc2)cc1OC	-7.5	1.5	4.3	·	·	·
C[C@@H]1CN([C@@H](C)CO)S(=O)(=O)c2ccc(C#CC(C)(C)O)cc2O[C@@H]1CN(C)Cc1ccccc1	·	·	·	-2.4	·	·
COc1cccc(CN(C)C[C@H]2OCc3ccccc3-c3ccccc3C(=O)N([C@@H](C)CO)C[C@H]2C)c1	·	·	·	-3.6	·	·
COc1ccc(NC(=O)c2sc(SC)nc2N)cc1	-3.7	10.9*	8.0	-5.8	7.5	3.9
Cc1noc(C)c1NC(=O)N(C)C[C@@H]1Oc2c(NC(=O)c3nc4ccccc4s3)cccc2C(=O)N([C@@H](C)CO)C[C@H]1C	·	·	·	3.4	·	·
COc1ccc(C2=Nn3c(nnc3-c3ccccc3C(F)(F)F)SC2)cc1OC1CCOC1 (stereo not drawn)	9.9	8.4*	0.1	3.5	16.1*	5.9*
CC(=O)c1cccc(NC(=O)N2CCc3ccccc3C2)c1	-0.9	8.2*	3.7	?	4.2	7.8*
CN(C)CC(=O)Nc1ccc2c(c1)[C@H]1C[C@H](CC(=O)N3CCc4ccccc4C3)O[C@H](CO)[C@H]1O2	·	·	·	4.5	·	·
C[C@@H](NC(=O)C[C@@H]1C[C@H]2c3cc(NC(=O)C4CCC4)ccc3O[C@H]2[C@H](CO)O1)c1ccccc1	·	·	·	4.9	·	·
CCc1nc(C)cc2c1sc1ccccc12	-4.5	10.0*	10.7	·	11.0*	1.0
CC(C)C[C@H]1CN([C@@H](Cc2ccc(O)cc2)CN2CCCC2CN2C(=S)NC[C@@H]2Cc2ccccc2)C(=S)N1CC1CCCCC1 (stereo partly drawn)	20.1	8.0*	-1.2	·	-3.1	-0.6
O=c1cc(Nc2ccc3c(c2)OCCO3)[nH]c(=O)n1-c1ccc(Br)cc1	-4.4	-1.1	-10.1	8.1	·	·
C[C@H]1CCCCO[C@H](CN(C)C(=O)c2ccccc2)[C@@H](C)CN([C@@H](C)CO)C(=O)c2cc(NC(=O)Nc3ccc(C(F)(F)F)cc3)ccc2O1	·	·	·	1.7	·	·
Cc1ccc(-c2nn(-c3ccccc3)cc2C(=O)N2CCN(C3CCS(=O)(=O)C3)CC2)cc1 (stereo not drawn)	-1.4	0.0	3.2	1.4	·	·
O=C(Cn1ncc(Cl)c(Cl)c1=O)NCC1CCCCC1	5.6	13.5*	-1.1	·	-14.9	2.5
CCOC(=O)C(=Cc1ccc(OCc2ccc([N+](=O)[O-])cc2)c(OC)c1)C(=O)OCC	15.5	-1.1	5.3	·	·	·
C[C@H]1CN([C@@H](C)CO)C(=O)c2cc(NC(=O)CCC(F)(F)F)ccc2O[C@@H]1CN(C)CC1CC1	·	·	·	4.3	·	·
CN1CCN(c2ccc(-c3cc(NC=O)c4ncc(-c5ccccc5)n4c3)cc2)CC1	11.7	3.0	15.9	-6.0	·	·
O=C(Nc1ccccc1)Nc1ccc2c(c1)[C@@H]1C[C@H](CC(=O)N3CCCCC3)O[C@@H](CO)[C@@H]1O2	·	·	·	3.5	·	·
CCOc1ccc(C2=C(C=C(C#N)C#N)C(c3ccccc3)c3ccccc3O2)cc1 (stereo not drawn)	0.6	-2.9	0.6	·	·	·
Cc1nc2nc(-c3cccs3)cn2nc1C	7.8	10.4*	8.1	·	11.3*	12.8*
CCOC(=O)c1sc(=NC(=O)c2cccc(C)c2)n(C)c1C	-2.0	13.4*	-6.2	·	5.1	5.9*
c1cc(CNc2ccc(N3CCOCC3)cc2)ccn1	8.7	-1.8	-4.0	·	·	·
SMILES	ASAP1 inh	SMARCA2 act	ARFGAP1 inh	esBAF inh	SMARCA2 act conf	GAL4-VP16 Luc
COc1ccc(S(=O)(=O)NCc2cccnc2)cc1C(=O)N1CCCCC1	3.3	9.8*	-7.6	-3.9	-1.3	0.5
O=S(=O)(Nc1nc2ccccc2nc1N1CCc2ccccc2C1)c1ccc(Cl)cc1	-2.6	9.0*	9.7	·	-2.3	4.4
Cc1ccc(S(=O)(=O)Nc2ccc3c(c2)C(=O)N([C@@H](C)CO)C[C@@H](C)[C@@H](CN(C)C(=O)c2ccncc2)OCCCC[C@@H](C)O3)cc1	·	·	·	3.5	·	·
CC(COc1ccc(C(C)C)cc1)NC(=O)c1ccc(Br)o1 (stereo not drawn)	18.1	10.3*	13.1	-4.1	5.6	-0.2
Cc1ccc(CCNC(=O)CCS(=O)(=O)c2cc3c(cc2C)NC(=O)CO3)cc1	-1.8	12.0*	0.6	-6.6	1.8	-0.8
C[C@@H]1CCCCO[C@H](CN(C)C(=O)NC2CCCCC2)[C@H](C)CN([C@@H](C)CO)C(=O)c2cc(NC(=O)Nc3cccc4ccccc34)ccc2O1	·	·	·	2.3	·	·
CO[C@@H]1CN(C)C(=O)c2cc(NS(=O)(=O)c3ccccc3Cl)ccc2OC[C@@H](C)NC[C@@H]1C	·	·	·	-4.8	·	·
O=C(NC1CCCCC1)N[C@H]1CC[C@@H](CCNS(=O)(=O)c2ccc(Cl)cc2)O[C@@H]1CO	·	·	·	3.8	·	·
C=CCNc1ncnc2c1cnn2-c1ccc(Cl)cc1	9.2	11.7*	8.4	-9.1	8.3*	11.5*
c1cc2ccc3ccc(-n4cnnn4)c4ccc(c1)c2c34	16.1	8.7*	16.2	·	-1.7	-0.6
O=C(NN=C1CCCCCC1)c1ccc2c(c1)OCO2	-4.8	10.4*	-3.0	54.2*	3.3	4.3
O=C(CS(=O)c1ccc(C(F)(F)F)cc1[N+](=O)[O-])Oc1ccccc1 (stereo not drawn)	11.3	15.6*	1.4	·	-14.6	4.2
Cc1noc(C)c1NC(=O)Nc1ccc2c(c1)C(=O)N([C@H](C)CO)C[C@H](C)[C@H](CN(C)C(=O)Cc1ccccc1)OCCCC[C@H](C)O2	·	·	·	2.5	·	·
CCCOc1cccc(/C=N/NC(=O)c2csc(C)c2C)c1	5.7	12.7*	14.2	21.2	1.7	2.1
CC(=O)N(C)C[C@H]1Oc2ncc(C#C[C@H](C)O)cc2C(=O)N([C@@H](C)CO)C[C@@H]1C	·	·	·	-1.2	·	·
O=C(c1ccccn1)N1CC[C@H]2[C@H](CO)Nc3ccc(-c4ccccc4)cc3[C@H]21	·	·	·	16.0	·	·
O=C(C[C@H]1C=C[C@@H](NC(=O)C2CCC2)[C@H](CO)O1)NCCCN1CCOCC1	·	·	·	0.2	·	·
Cc1ccccc1-c1cc2nc(NCc3ccncc3)n(C)c(=O)c2s1	3.6	11.3*	3.2	23.2	3.3	2.8
CC(C)C(=O)N1CCC1(C)C(=O)Nc1ccc(-n2cccc2)cc1 (stereo not drawn)	2.9	-1.3	4.3	2.8	·	·
Nc1ccc2cc3ccc(N)cc3nc2c1	·	42.8*	·	·	-11.4	-2.3
Cc1ccc(NC(=O)N2CCc3ccccc3C2)cc1	-4.5	8.9*	-1.1	46.2*	4.9	8.5*
Cn1cccc1C(=O)NCC1COc2ccccc2O1 (stereo not drawn)	0.5	11.3*	9.8	55.5*	10.0*	7.1*
COc1ccc(N2C(=O)[C@@H]3[C@H](C2=O)[C@H]2c4ccccc4C=CN2[C@@H]3C(=O)Nc2ccccc2)cc1	7.9	-2.3	-1.2	16.1	·	·
C/C(=N/NC(=O)c1cccs1)c1cccs1	2.0	2.3	19.0	·	·	·
O=C(CC(=O)c1ccccc1)Nc1ccccn1	9.3	13.0*	-6.4	6.4	7.1	9.2*
CN(C)CCCNc1cc(C(C)(C)C)nc2c(-c3ccccc3)cnn12	-9.0	9.3*	5.9	·	6.1	6.7*
CC(=O)c1ccc(NC(=O)CSc2nc(=O)cc(N)n2-c2ccccc2)cc1	-12.3	8.6*	9.8	63.2*	6.7	8.8*
NNC(=O)c1nnsc1-c1csnn1	-0.3	9.1*	14.1	·	-1.4	0.0
C[C@H](CO)N1C[C@H](C)[C@@H](CN(C)C(=O)Nc2ccc(F)cc2)Oc2ccc(NC(=O)Cc3ccccc3)cc2CC1=O	·	·	·	1.9	·	·
